From ChEMBL document CHEMBL4190249, “Antiproliferative and apoptotic activities of sequence-specific histone acetyltransferase inhibitors” (Eur J Med Chem, 2017)
The source made the active and inactive calls. No cut-off for these calls is given here.

Key:
[1] = biological target: T1, Histone acetyltransferase p300 (Homo sapiens, UniProt Q09472); test: Inhibition of p300 (unknown origin) using H3 peptide and acetyl-coA as substrate by fluorometric assay
Outline: (§1)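 Fluorometric HAT kit assay with recombinant p300 core domain as enzyme and acetyl-CoA plus H3 histone peptide as substrates. Effectors were tested at 1 and 5 μM. HeLa nuclear extract served as positive control, and 0.5% DMSO was set as 100% activity.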

[2] = biological target: T1, Histone acetyltransferase p300; test: Inhibition of p300 (unknown origin) at 1 to 5 uM sing H3 peptide and acetyl-coA as substrate by fluorometric assay
Outline: as §1, with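 “substrates. Released CoA-SH reacts with a developer, read at Ex/Em 535/587 nm.” for “substrates.”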

A549 = test: Antiproliferative activity against human A549 cells at 0.1 to 10 uM after 96 hrs by WST8 assay; format: functional, cell-based
Outline: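 Cells seeded at 5×10^3 per well and grown 24 h at 37°C, 5% CO2. A549 medium was DMEM with 10% FBS and 2 mM L-glutamine. SW620 medium had 10% FBS and 1% penicillin/streptomycin. Medium was then replaced with conjugate at 0.1, 1, 5 or 10 μM for 96 h. WST-8 reagent was added and absorbance read at 450 nm. Results are mean ± SD.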

T1 sequence (Q09472 whole entry, the tested form may be a part): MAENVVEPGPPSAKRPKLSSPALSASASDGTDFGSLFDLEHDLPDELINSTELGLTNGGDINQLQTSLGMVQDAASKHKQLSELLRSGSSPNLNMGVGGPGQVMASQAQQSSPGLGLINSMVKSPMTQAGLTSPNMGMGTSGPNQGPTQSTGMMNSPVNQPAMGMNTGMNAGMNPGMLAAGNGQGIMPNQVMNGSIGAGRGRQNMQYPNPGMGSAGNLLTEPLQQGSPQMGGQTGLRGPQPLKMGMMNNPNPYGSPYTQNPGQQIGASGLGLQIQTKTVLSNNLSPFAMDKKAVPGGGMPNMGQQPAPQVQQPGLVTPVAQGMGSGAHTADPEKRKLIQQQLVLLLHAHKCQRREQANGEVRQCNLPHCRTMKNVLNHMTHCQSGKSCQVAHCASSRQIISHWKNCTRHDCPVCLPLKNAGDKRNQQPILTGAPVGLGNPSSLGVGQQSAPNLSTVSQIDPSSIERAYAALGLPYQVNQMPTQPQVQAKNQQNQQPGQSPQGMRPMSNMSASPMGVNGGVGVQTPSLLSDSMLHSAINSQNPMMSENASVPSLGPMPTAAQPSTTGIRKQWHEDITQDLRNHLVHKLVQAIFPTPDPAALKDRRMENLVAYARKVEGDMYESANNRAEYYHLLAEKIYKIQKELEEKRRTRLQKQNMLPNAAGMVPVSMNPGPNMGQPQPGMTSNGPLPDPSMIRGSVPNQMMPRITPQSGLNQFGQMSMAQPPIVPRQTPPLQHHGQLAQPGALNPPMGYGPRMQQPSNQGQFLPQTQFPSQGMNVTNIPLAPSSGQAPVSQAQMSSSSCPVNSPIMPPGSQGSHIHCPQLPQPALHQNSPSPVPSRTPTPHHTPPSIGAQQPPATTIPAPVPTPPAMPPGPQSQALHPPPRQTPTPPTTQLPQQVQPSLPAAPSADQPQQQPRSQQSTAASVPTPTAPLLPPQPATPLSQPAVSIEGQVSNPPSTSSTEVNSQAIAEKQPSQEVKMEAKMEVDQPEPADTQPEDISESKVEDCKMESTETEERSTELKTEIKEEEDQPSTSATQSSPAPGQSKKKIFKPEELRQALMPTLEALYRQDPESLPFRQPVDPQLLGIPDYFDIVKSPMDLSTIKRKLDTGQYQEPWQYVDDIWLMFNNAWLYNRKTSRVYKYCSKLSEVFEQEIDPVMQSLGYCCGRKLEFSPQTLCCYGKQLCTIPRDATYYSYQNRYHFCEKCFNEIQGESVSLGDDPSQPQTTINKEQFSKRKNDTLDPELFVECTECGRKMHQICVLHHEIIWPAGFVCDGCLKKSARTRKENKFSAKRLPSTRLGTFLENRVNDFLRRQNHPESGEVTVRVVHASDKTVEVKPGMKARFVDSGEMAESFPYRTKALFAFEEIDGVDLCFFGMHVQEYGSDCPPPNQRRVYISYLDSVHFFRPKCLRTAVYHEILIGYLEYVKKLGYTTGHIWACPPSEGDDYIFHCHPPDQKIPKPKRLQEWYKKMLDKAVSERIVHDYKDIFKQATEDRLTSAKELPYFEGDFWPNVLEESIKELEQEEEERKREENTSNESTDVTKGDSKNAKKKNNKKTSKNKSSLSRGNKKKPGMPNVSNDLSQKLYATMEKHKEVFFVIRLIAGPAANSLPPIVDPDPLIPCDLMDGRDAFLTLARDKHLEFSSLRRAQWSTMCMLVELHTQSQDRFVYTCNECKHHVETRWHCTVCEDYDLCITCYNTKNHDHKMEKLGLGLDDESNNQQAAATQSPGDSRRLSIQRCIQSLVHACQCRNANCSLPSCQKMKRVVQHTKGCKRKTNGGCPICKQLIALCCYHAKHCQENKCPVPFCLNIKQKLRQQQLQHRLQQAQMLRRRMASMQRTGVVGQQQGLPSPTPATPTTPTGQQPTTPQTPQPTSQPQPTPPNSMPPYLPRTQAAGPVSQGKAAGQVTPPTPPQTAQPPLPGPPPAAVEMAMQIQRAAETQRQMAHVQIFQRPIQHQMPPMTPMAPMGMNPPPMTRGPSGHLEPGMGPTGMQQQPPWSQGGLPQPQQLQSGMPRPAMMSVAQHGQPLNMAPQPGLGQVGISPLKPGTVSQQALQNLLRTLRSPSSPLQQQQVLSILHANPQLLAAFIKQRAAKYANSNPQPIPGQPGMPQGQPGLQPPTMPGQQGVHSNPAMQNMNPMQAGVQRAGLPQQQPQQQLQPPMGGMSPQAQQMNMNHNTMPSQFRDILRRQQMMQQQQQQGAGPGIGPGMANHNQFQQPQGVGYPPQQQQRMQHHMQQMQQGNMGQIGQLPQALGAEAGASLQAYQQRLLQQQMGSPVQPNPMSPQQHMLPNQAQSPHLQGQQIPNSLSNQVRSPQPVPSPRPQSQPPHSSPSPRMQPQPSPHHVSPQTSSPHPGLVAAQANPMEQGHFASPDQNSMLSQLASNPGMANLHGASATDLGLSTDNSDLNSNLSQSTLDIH

inhibition [1]	inhibition [2]	SMILES	Activity (A549)
Dose-dependent effect		CCCCCCCCCCCCCCCc1cccc(O)c1C(=O)O	
	inactive	CC(=O)Nc1cc(C(=O)Nc2cn(C)c(C(=O)Nc3cn(C)c(C(=O)Nc4cc(C(=O)NCCCC(=O)Nc5cc(C(=O)Nc6cc(C(=O)Nc7cc(C(=O)Nc8cc(C(=O)NCCCN(C)C)n(C)c8)n(C)c7)n(C)c6)n(C)c5)n(C)c4)n3)n2)n(C)c1	inactive
Dose-dependent effect		CCCCCCCCCCCCCCOc1cc(OCCCCCC(=O)NCCC(=O)Nc2cc(C(=O)Nc3cn(C)c(C(=O)Nc4cn(C)c(C(=O)Nc5cc(C(=O)NCCCC(=O)Nc6cc(C(=O)Nc7cc(C(=O)Nc8cc(C(=O)Nc9cc(C(=O)O)n(C)c9)n(C)c8)n(C)c7)n(C)c6)n(C)c5)n4)n3)n(C)c2)cc(O)c1C(=O)O	
Dose-dependent effect		CCCCCCCCCCCCCCOc1cc(OCCCCCC(=O)NCCC(=O)Nc2cc(C(=O)Nc3cn(C)c(C(=O)Nc4cn(C)c(C(=O)Nc5cc(C(=O)NCCCC(=O)Nc6cc(C(=O)Nc7cc(C(=O)Nc8cc(C(=O)Nc9cc(C(=O)NCCCN(C)C)n(C)c9)n(C)c8)n(C)c7)n(C)c6)n(C)c5)n4)n3)n(C)c2)cc(O)c1C(=O)O	
